Bioassay records (PubChem)
CDK5 p35 inh: inhibitors of human CDK5/p35 kinase; Q00535+Q15078; inhibition, % at 10 µM; 0.01% of 330,000 active; Recombinant CDK5/p35, ADP-Glo luminescence, 60 min; AID 488839;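 active = highest replicate inhibition of at least 50% and at least 75% of replicates reaching 50%; inconclusive = only one of the two criteria met; inactive = both criteria failed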;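 note: plate controls were DMSO neutral control for no effect and GW8510 at 10 µM for full effect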
dFosB activator: enhances mouse delta FosB homodimer DNA binding | P13346 | purified delta FosB, TAMRA-CDK5 oligo fluorescence polarization; percent of positive-control signal above neutral wells | activation, % at 25 µM | 0.99% of 340,000 active;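 active = mean activation above about 17%, with every replicate also reaching it, limit read from the data, passing the limit was not always enough; inconclusive = only one of the two conditions met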
Target sequence (P13346 whole entry, looked up): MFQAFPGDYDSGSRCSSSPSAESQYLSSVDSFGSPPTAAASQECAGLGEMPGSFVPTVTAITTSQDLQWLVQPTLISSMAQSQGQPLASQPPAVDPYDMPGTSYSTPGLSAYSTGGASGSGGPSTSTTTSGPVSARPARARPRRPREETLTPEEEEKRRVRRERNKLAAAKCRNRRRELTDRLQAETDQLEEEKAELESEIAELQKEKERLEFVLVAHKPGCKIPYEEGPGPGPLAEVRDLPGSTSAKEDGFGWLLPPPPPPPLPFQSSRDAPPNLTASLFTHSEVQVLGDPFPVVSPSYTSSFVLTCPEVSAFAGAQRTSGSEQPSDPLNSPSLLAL
GSIS activator: primary screen for activators of insulin secretion dependent on glucose, INS-1E cells, GLuc reporter luminescence. INS-1E GLuc reporter insulin secretion, 2-3 h. 0.61% of 370,000 active. AID 743287. activation, % at 16.6 µM;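 active = lowest replicate activation of at least 40%, so every replicate reaches that level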;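 note: 0% = median of neutral control wells and 100% = median of IBMX positive control wells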
HIV Env fusion: blocks HIV Env-driven cell-cell fusion. HeLa-JRFL Env/CEM21 cell fusion, luciferase. inhibition, % at 12.3 µM. 1.1% of 360,000 active. AID 651610;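 active = mean replicate inhibition score of at least 50 and every replicate individually at or above 50; inconclusive = only one of the two criteria met; inactive = mean below 50 and not all replicates reaching 50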;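 note: 0% = plate neutral controls and 100% = maraviroc near 300 nM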
Cneo AK release: Cryptococcus neoformans lysis via adenylate kinase release; C. neoformans lysis, adenylate kinase release luminescence, 4 h; normalised: neutral wells 0, clomiphene wells 100; lysis activity, % at 15 µM; 0.2% of 360,000 active;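 active = mean lysis activity across replicates of at least 80%, whatever share of replicates individually reach that level; inactive = mean lysis activity below 80%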
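Material – log-phase Cryptococcus neoformans yeast cells · Input – 5 × 10^6 yeast cells/mL · Medium – fresh YPD growth medium · Doses – single compound concentration per well · Timing – static 4 h at 37 °C with compound, 1 h detection · Detection – adenylate kinase release luminescence · Read-out – signal increase indicating cell lysis · Control set – Clomiphene as positive lysis control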
PAX8 reporter: lowers PAX8-driven luciferase in RMG-I cells; RMG-I TPO-luciferase reporter, SteadyGlo, 24 h; AID 652154; 1.2% of 360,000 active; inhibition, % at 12.6 µM;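 active = mean replicate inhibition at least 60% with every replicate also reaching 60%; inconclusive = only one of the two criteria is met; inactive = mean below 60% and not all replicates reaching 60%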;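 note: luciferase light reporting Pax8 driven TPO promoter activity; plate controls were median of neutral control wells for no effect and mitoxantrone controls for full effect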
Numbers without * were called inactive; ? = inconclusive; . = not tested or not shown; [ ] = dose if it differs, or a comment. The list is not random: actives were taken first. Their share in the collection is about 2.9%.

SMILES	CDK5 p35 inh	dFosB activator	GSIS activator	HIV Env fusion	Cneo AK release	PAX8 reporter
O=C(Nc1cccc(F)c1)N[C@@H]1CC[C@H](CCNS(=O)(=O)c2cccc(Cl)c2)O[C@@H]1CO	.	.	-22	80*[16.7 µM]	0	-18
C[C@@H]1CCCCO[C@H](CN(C)C(=O)NC2CCCCC2)[C@@H](C)CN([C@@H](C)CO)C(=O)c2cc(NS(=O)(=O)c3cn(C)cn3)ccc2O1	.	.	1	18[16.7 µM]	0	1
C[C@H](CO)N1C[C@H](C)[C@@H](CN(C)C(=O)CC2CC2)Oc2cc(C#CC(C)(C)O)ccc2S1(=O)=O	.	.	44*	-10[16.7 µM]	1	.
Cc1nc(S(=O)(=O)Cc2ccc(Cl)cc2)nc2c1CCC2	-2	0	-1	1	13	16
CCCCn1c(N)c(N(CCC(C)C)C(=O)COC(=O)c2ccc([N+](=O)[O-])s2)c(=O)[nH]c1=O	-1	-7	-25	9	0	91*
COc1cccc(C#Cc2ccc3c(c2)O[C@@H](CN(C)C(=O)c2ccccn2)[C@H](C)CN([C@@H](C)CO)S3(=O)=O)c1	.	.	-22	-7[16.7 µM]	-2	73*
CO[C@H]1CN(C)C(=O)c2cc(NS(C)(=O)=O)ccc2OC[C@H](C)N(Cc2ccccn2)C[C@@H]1C	.	.	-9	.	.	.
CC(C)(C)CC(=O)NC(=S)NCCc1ccccc1	0	-5	-19	.	100*	.
CNC(=O)C[C@H]1CC[C@H]2[C@@H](COC[C@@H](O)CN2Cc2ccc(Cl)c(Cl)c2)O1	.	.	3	6[16.7 µM]	-1	-7
CC(CCc1ccccc1)NC(=O)c1ccccc1Cl (stereo not given)	-1	0	3	-1	-1	21
CCCCCCn1c(-c2cccs2)n[nH]c1=S	4	-3	46*	14	9	-12
O=C1c2ccccc2NC(c2ccc(-c3cccc([N+](=O)[O-])c3)o2)N1O (stereo not given)	0	-2	-15	58*	.	-11
O=C(CCN1C(=O)/C(=C\c2ccc(F)cc2)SC1=S)Nc1ccc(O)cc1	-1	32*	4	-3	-3	-7
Cc1ccc(S(=O)(=O)Nc2ccc3c(c2)C(=O)N([C@H](C)CO)C[C@H](C)[C@@H](CN(C)Cc2ccc(Cl)c(Cl)c2)OCCCC[C@H](C)O3)cc1	.	.	-19	-14[16.7 µM]	-1	66*
N#Cc1c(-c2ccccc2)cc(C2CC2)nc1N	-3	-5	.	14	1	.
COc1cccc(C#Cc2ccc3c(c2)[C@H]2[C@H](CCN2C(=O)c2ccc4c(c2)OCO4)[C@@H](CO)N3)c1	.	.	.	.	.	8
C#CCOCCOCCOCCNc1nc(N2CCN(C(=O)C([C@@H](C)O)n3cc([C@@H](N)CCCCN)nn3)CC2)nc(N2CCN(C(=O)C([C@@H](C)O)n3cc([C@@H](N)CCCCN)nn3)CC2)n1 (stereo not given in full)	2	-9	.	.	-1	-8
CO[C@H](C(=O)N(C)C[C@@H]1OCc2ccccc2-c2c(n(C)c3ccccc23)C(=O)N([C@H](C)CO)C[C@@H]1C)c1ccccc1	.	.	15	78*	-1	0
N#CCCCc1cc2ccccc2cn1	7	-3	51*	-345	1	-22
CCn1ncc(C2=NOC(C(=O)Nc3cccnc3)C2)c1C (stereo not given)	1	4	26	-10	1	.
Cc1c(CN(C)C)c2c(n1C)C(=O)c1ccc(Br)cc1-2	4	13	.	-10	0	.
O=C(C[C@@H]1C=C[C@H](NC(=O)Nc2ccccc2F)[C@@H](CO)O1)NCc1ccc(F)cc1	.	.	9	-17[16.7 µM]	42	6
O=C(Nc1ccc(C(F)(F)F)cc1)Nc1ccc2c(c1)[C@@H]1C[C@@H](CC(=O)N3CCc4ccccc4C3)O[C@H](CO)[C@@H]1O2	.	.	-10	-22[16.7 µM]	4	76*
O=C(NC[C@H]1[C@@H](c2ccccc2)[C@@H](CO)N1C(=O)C1CCC1)NC1CCCC1	.	.	-7	.	97*	-1
COc1ccc(C#Cc2ccc3c(c2)[C@]2(C(=O)N3)[C@H](C(N)=O)[C@H]3C(=O)O[C@H](c4ccccc4)[C@H](c4ccccc4)N3[C@@H]2c2ccc(OCCO)cc2)cc1	.	.	.	32[16.7 µM]	2	29
SMILES	CDK5 p35 inh	dFosB activator	GSIS activator	HIV Env fusion	Cneo AK release	PAX8 reporter
C[C@H]1CN([C@@H](C)CO)C(=O)Cc2cc(NC(=O)C3CCCCC3)ccc2O[C@@H]1CN(C)S(=O)(=O)c1cn(C)cn1	.	.	7	-26[16.7 µM]	-1	-10
N#Cc1cccc(-c2ccc3c(c2)[C@H]2[C@H](CCN2Cc2ccncc2)[C@@H](CO)N3)c1	.	.	9	.	.	.
CC(C)n1c(NCCc2ccccc2)nc2c1c(=O)n(C)c(=O)n2C	1	-12	.	110*	0	39
COc1ccc(/C=C2\CCOC2=O)cc1	.	-5	.	6	1	.
CCN1CCN(c2nc(-c3cccs3)nc3ccccc23)CC1	2	-13	22	.	-1	134*
C[C@@H]1CN([C@@H](C)CO)C(=O)c2cc(NC(=O)Nc3cccc4ccccc34)ccc2O[C@@H]1CN(C)S(C)(=O)=O	.	.	-1	.	3	8
O=C(Cc1cccs1)N/N=C/C=C\c1ccccc1[N+](=O)[O-]	0	-1	-5	-8	.	-50
C[C@@H]1CN([C@@H](C)CO)C(=O)c2cccc(NC(=O)Nc3ccccc3)c2O[C@H]1CN(C)CC1CC1	.	.	9	.	-1	-12
Cc1noc(C)c1S(=O)(=O)Nc1ccc2c(c1)C(=O)N([C@H](C)CO)C[C@@H](C)[C@@H](CN(C)S(=O)(=O)c1ccc(Cl)cc1)OCCCC[C@H](C)O2	.	.	21	-45[16.7 µM]	1	70*
O=C(Nc1ccnn1C1CCN(C2CCC2)CC1)c1ccccc1Cl	-1	10	64*	-17	-1	-11
COc1ccc(CCNc2ccc(N3C(=O)CC(C)C3=O)cc2[N+](=O)[O-])cc1OC (stereo not given)	-2	-2	-46	68*	14	16
CCC(=O)N1C[C@H](C)[C@@H](OC)CN(C)C(=O)c2ccc(NS(C)(=O)=O)cc2OC[C@@H]1C	.	.	-3	8[16.7 µM]	1	3
